Experimental data taken from the array DNA melting data of Ke et al. (doi:10.1101/2024.01.08.574731).

Key:
[1] = folding enthalpy; higher = less favourable; fluorescence melt of hairpins on a sequencing array, two-state fit; conditions: sodium 0.088 M
Procedure, shortened: (§1)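 In 50 mM Na-HEPES pH 8.0 containing 25 mM NaCl, hairpins from the library on a sequenced MiSeq flow cell were imaged for Cy3 fluorescence at 2.5 °C steps up to 60 °C, with Cy3 and quencher oligos annealed. After normalisation to pre-quench Cy3 and to control constructs, two-state fits with bootstrapping gave melting temperature and folding enthalpy. Four replicates were combined by inverse-variance weighting, and fitted temperatures were shifted up by 9.35 °C to match UV melts.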

[2] = melting temperature; fluorescence melt of hairpins on a sequencing array, two-state fit, raised by 9.35 °C to match UV melts; conditions: sodium 0.088 M
Procedure, shortened: as §1

Sequence | folding enthalpy [1] | Tm [2]
GATCAACGAGTTGATC ((((((....)))))) | -51 kcal/mol | 55.6 °C
GATCAACGCCTTGATC ((((((....)))))) | -26 kcal/mol | 46.1 °C
GATCAACGCTTTGATC ((((((....)))))) | -44.1 kcal/mol | 46.4 °C
GATCAACGTTTTGATC ((((((....)))))) | -30.4 kcal/mol | 42.8 °C
GATCAACTAGTTGATC ((((((....)))))) | -38.6 kcal/mol | 56.3 °C
GATCAACTCTTGATC ((((((...)))))) | -35.7 kcal/mol | 42.3 °C
GATCAACTCTTTGATC ((((((....)))))) | -37.5 kcal/mol | 45.1 °C
GATCAACTTTTGATC ((((((...)))))) | -30.7 kcal/mol | 43.2 °C
GATCAAGAATTTGATC ((((((....)))))) | -30.8 kcal/mol | 49 °C
GATCAAGAGTTGATC ((((((...)))))) | -24.8 kcal/mol | 37.8 °C
GATCAAGAGTTTGATC ((((((....)))))) | -29.6 kcal/mol | 41.4 °C
GATCAAGATGTTGATC ((((((....)))))) | -28 kcal/mol | 43.5 °C
GATCAAGCAGTTGATC ((((((....)))))) | -31.8 kcal/mol | 46.6 °C
GATCAAGCGCTTGATC ((((((....)))))) | -51.6 kcal/mol | 55.9 °C
GATCAAGGAAACTTGACC (.(((((....))))).) | -18.7 kcal/mol | 29.8 °C
GATCAAGGAAACTTGGTC ((.((((....)))).)) | -30.5 kcal/mol | 41.5 °C
GATCAAGGCGTTGATC ((((((....)))))) | -35.8 kcal/mol | 48.5 °C
GATCAAGGGATTGATC ((((((....)))))) | -26.9 kcal/mol | 44.8 °C
GATCAAGGTATTGATC ((((((....)))))) | -35.2 kcal/mol | 48.7 °C
GATCAAGGTTTTGATC ((((((....)))))) | -29.7 kcal/mol | 45.1 °C
GATCAAGTAGTTGATC ((((((....)))))) | -31.6 kcal/mol | 46.7 °C
GATCAAGTCGTTGATC ((((((....)))))) | -39.2 kcal/mol | 48 °C
GATCAAGTGATTGATC ((((((....)))))) | -32.2 kcal/mol | 47.3 °C
GATCAAGTGCTTGATC ((((((....)))))) | -41.2 kcal/mol | 47.2 °C

Sequence | folding enthalpy [1] | Tm [2]
GATCAAGTTGTTGATC ((((((....)))))) | -36.6 kcal/mol | 45.1 °C
GATCAATAATTGATC ((((((...)))))) | -23.8 kcal/mol | 40.3 °C
GATCAATACCTTGATC ((((((....)))))) | -34 kcal/mol | 46.5 °C
GATCAATACTTGATC ((((((...)))))) | -30.4 kcal/mol | 42 °C
GATCAATAGTTTGATC ((((((....)))))) | -30.6 kcal/mol | 42.7 °C
GATCAATATCTTGATC ((((((....)))))) | -30.6 kcal/mol | 42.6 °C
GATCAATCACTTGATC ((((((....)))))) | -29.9 kcal/mol | 43.2 °C
GATCAATCCATTGATC ((((((....)))))) | -42.6 kcal/mol | 49.7 °C
GATCAATCGGTTGATC ((((((....)))))) | -42 kcal/mol | 44.4 °C
GATCAATCTCTTGATC ((((((....)))))) | -30.1 kcal/mol | 43.2 °C
GATCAATGCATTGATC ((((((....)))))) | -65.6 kcal/mol | 52.3 °C
GATCAATTACTTGATC ((((((....)))))) | -31.4 kcal/mol | 44 °C
GATCAATTATTGATC ((((((...)))))) | -29.3 kcal/mol | 43.8 °C
GATCAATTCTTTGATC ((((((....)))))) | -35.9 kcal/mol | 47.8 °C
GATCAATTTTTTGATC ((((((....)))))) | -35.1 kcal/mol | 47.3 °C
GATCACAAACGTGATC ((((((....)))))) | -33.2 kcal/mol | 55.6 °C
GATCACAAAGGTGATC ((((((....)))))) | -32.8 kcal/mol | 53.6 °C
GATCACAAATGTGATC ((((((....)))))) | -33.4 kcal/mol | 55.5 °C
GATCACAACGTGATC ((((((...)))))) | -34.4 kcal/mol | 61.3 °C
GATCACAAGCGTGATC ((((((....)))))) | -37.6 kcal/mol | 56.6 °C
GATCACAATAGTGATC ((((((....)))))) | -38.3 kcal/mol | 60.8 °C
GATCACAATGGTGATC ((((((....)))))) | -35.1 kcal/mol | 55.3 °C
GATCACACAGTGATC ((((((...)))))) | -38.1 kcal/mol | 58.8 °C
GATCACACCAGTGATC ((((((....)))))) | -38.6 kcal/mol | 59 °C

Sequence | folding enthalpy [1] | Tm [2]
GATCACACCGGTGATC ((((((....)))))) | -39.3 kcal/mol | 57.3 °C
GATCACACGAGTGATC ((((((....)))))) | -43.6 kcal/mol | 56.4 °C
GATCACACGCGTGATC ((((((....)))))) | -38.6 kcal/mol | 58.5 °C
GATCACACGGGTGATC ((((((....)))))) | -35.5 kcal/mol | 57.1 °C
GATCACACTCGTGATC ((((((....)))))) | -40.6 kcal/mol | 57.4 °C
GATCACAGCAGTGATC ((((((....)))))) | -40.3 kcal/mol | 59.5 °C
GATCACAGCTGTGATC ((((((....)))))) | -41.9 kcal/mol | 59 °C
GATCACATAAGTGATC ((((((....)))))) | -39.3 kcal/mol | 58.9 °C
GATCACATGGGTGATC ((((((....)))))) | -45.1 kcal/mol | 56.4 °C
GATCACATGGTGATC ((((((...)))))) | -37 kcal/mol | 61.1 °C
GATCACATGTGTGATC ((((((....)))))) | -43.2 kcal/mol | 57.2 °C
GATCACATTAGTGATC ((((((....)))))) | -45 kcal/mol | 59.2 °C
GATCACCACGTGATC ((((((...)))))) | -38.5 kcal/mol | 58.9 °C
GATCACCCAGTGATC ((((((...)))))) | -38.1 kcal/mol | 57.2 °C
GATCACCCCTGTGATC ((((((....)))))) | -47.6 kcal/mol | 55.6 °C
GATCACCCGAGTGATC ((((((....)))))) | -41.3 kcal/mol | 57 °C
GATCACCCGCGTGATC ((((((....)))))) | -48.3 kcal/mol | 54.5 °C
GATCACCCTTGTGATC ((((((....)))))) | -43.7 kcal/mol | 54.9 °C
GATCACCGAGGTGATC ((((((....)))))) | -46.8 kcal/mol | 63.5 °C
GATCACCGCAGTGATC ((((((....)))))) | -40 kcal/mol | 59 °C
GATCACCTCAGTGATC ((((((....)))))) | -42.3 kcal/mol | 59.6 °C
GATCACGAAAGTGAGATC ((((((....)))..))) | -17 kcal/mol | 48.5 °C
GATCACGAAAGTGATATC ((((((....)))..))) | -17.3 kcal/mol | 50.5 °C
GATCACGAAAGTGTTATC ((((((....)))..))) | -9.57 kcal/mol | 28.4 °C

Sequence | folding enthalpy [1] | Tm [2]
GATCACGAGCGTGATC ((((((....)))))) | -39.5 kcal/mol | 59.1 °C
GATCACGAGTGTGATC ((((((....)))))) | -37.7 kcal/mol | 56.3 °C
GATCACGATCGTGATC ((((((....)))))) | -47.4 kcal/mol | 59.6 °C
GATCACGCGAGTGATC ((((((....)))))) | -33.8 kcal/mol | 68.8 °C
GATCACGCGGGTGATC ((((((....)))))) | -32 kcal/mol | 57.1 °C
GATCACGCTGGTGATC ((((((....)))))) | -42.5 kcal/mol | 58.2 °C
GATCACGGAAACGCGATC ((((.((....)).)))) | -34.3 kcal/mol | 48.2 °C
GATCACGGAAACGTGGTC ((.((((....)))).)) | -38.7 kcal/mol | 53.8 °C
GATCACGGAAGTGATC ((((((....)))))) | -29.3 kcal/mol | 68.9 °C
GATCACGGTCGTGATC ((((((....)))))) | -39.6 kcal/mol | 60.7 °C
GATCACGTCCGTGATC ((((((....)))))) | -41.6 kcal/mol | 61.1 °C
GATCACTAAGTGATC ((((((...)))))) | -33.9 kcal/mol | 55.2 °C
GATCACTAATGTGATC ((((((....)))))) | -35.2 kcal/mol | 55.1 °C
GATCACTAGAGTGATC ((((((....)))))) | -40.8 kcal/mol | 56.4 °C
GATCACTCACGTGATC ((((((....)))))) | -41.5 kcal/mol | 55.8 °C
GATCACTCAGGTGATC ((((((....)))))) | -37 kcal/mol | 57.4 °C
GATCACTCCAGTGATC ((((((....)))))) | -30.5 kcal/mol | 58.4 °C
GATCACTCCCGTGATC ((((((....)))))) | -47.2 kcal/mol | 55.8 °C
GATCACTCTAGTGATC ((((((....)))))) | -40.4 kcal/mol | 59.9 °C
GATCACTCTCGTGATC ((((((....)))))) | -41.8 kcal/mol | 55.7 °C
GATCACTCTGGTGATC ((((((....)))))) | -39.8 kcal/mol | 58.8 °C
GATCACTGCCGTGATC ((((((....)))))) | -44.5 kcal/mol | 55.9 °C
GATCACTGGAGTGATC ((((((....)))))) | -48.7 kcal/mol | 55.7 °C
